# Results reported in ChEMBL document CHEMBL4689842, “EUbOPEN Chemogenomics Library wave 1” (2021).
# “And” between values parts separate entries of the source, which are not always exact repeats. Equal values may be shown once.
# Test system: HEK-293T
# Experiment: Multiplex assay against HEK293T;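 for Population Tubulin-Different-Phenotype (%): share of the cells with healthy nuclei that show this phenotype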
# Type: toxicity, cell-based
# Settings: human
# Summary of the method: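 Cells stained live at seeding with Hoechst33342, BioTracker Green Microtubule Cytoskeleton Dye, MitoTracker Red and Annexin V Alexa Fluor 680 were imaged on a CQ1 microscope at 37°C and 5% CO2 after compound addition. Their classification by CellPathfinder machine-learning gating ran from Hoechst high-intensity objects versus normal cells, to healthy, pyknosed or fragmented nuclei among normal cells, to mitotic or apoptotic among pyknosed cells. Tubulin, mitochondrial-mass and membrane-permeability phenotypes are per cents of healthy-nucleus cells.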
# [1] = 12 h, 1 µM, compound concentration 1 uM, replicate 1
# [2] = 12 h, 1 µM, compound concentration 1 uM, replicate 2
# [3] = 12 h, 10 µM, compound concentration 10 uM, replicate 1
# [4] = 12 h, 10 µM, compound concentration 10 uM, replicate 2
# [5] = 24 h, 1 µM, compound concentration 1 uM, replicate 1
# [6] = 24 h, 1 µM, compound concentration 1 uM, replicate 2
# [7] = 24 h, 10 µM, compound concentration 10 uM, replicate 1
# [8] = 24 h, 10 µM, compound concentration 10 uM, replicate 2
# [9] = 48 h, 10 µM, compound concentration 10 uM, replicate 1
# [10] = 48 h, 10 µM, compound concentration 10 uM, replicate 2
# [11] = 48 h, 1 µM, compound concentration 1 uM, replicate 1
# [12] = 48 h, 1 µM, compound concentration 1 uM, replicate 2
smiles,measurement,setting,value
CCOC(=O)Nc1cc(-c2ccc(C)c(NS(C)(=O)=O)c2)nn2c(C)nnc12,Population Apoptotic (%),[1],18%
same,Population Fragmented Nuclei (%),[1],13%
same,Population Healthy Nuclei (%),[1],68%
same,Population Hoechst High Intensity Objects (%),[1],9%
same,Population Membrane Permeable-Phenotype (%),[1],3%
same,Population Mitochondria Different-Phenotype (%),[1],3%
same,Population Mitotic Cells (%),[1],81%
same,Population Normal (%),[1],90%
same,Population Pyknosed Nuclei (%),[1],17%
same,Population Tubulin-Different-Phenotype (%),[1],2%
same,Total Cell Count,[1],561
same,Population Apoptotic (%),[2],12%
same,Population Fragmented Nuclei (%),[2],10%
same,Population Healthy Nuclei (%),[2],87%
same,Population Hoechst High Intensity Objects (%),[2],2%
same,Population Membrane Permeable-Phenotype (%),[2],0%
same,Population Mitochondria Different-Phenotype (%),[2],6%
same,Population Mitotic Cells (%),[2],87%
same,Population Normal (%),[2],97%
same,Population Pyknosed Nuclei (%),[2],2%
same,Population Tubulin-Different-Phenotype (%),[2],0%
same,Total Cell Count,[2],1857
same,Population Apoptotic (%),[3],44% and 28%
same,Population Fragmented Nuclei (%),[3],19% and 8%
same,Population Hoechst High Intensity Objects (%),[3],12% and 6%
same,Population Membrane Permeable-Phenotype (%),[3],0% and 2%
same,Population Mitotic Cells (%),[3],55% and 71%
same,Population Normal (%),[3],88% and 93%
same,Total Cell Count,[3],275 and 719
same,Population Apoptotic (%),[4],4% and 3%
same,Population Fragmented Nuclei (%),[4],16%
same,Population Healthy Nuclei (%),[4],79% and 50%
same,Population Hoechst High Intensity Objects (%),[4],3% and 4%
same,Population Mitochondria Different-Phenotype (%),[4],6% and 8%
same,Population Mitotic Cells (%),[4],95% and 96%
same,Population Normal (%),[4],96% and 95%
same,Population Tubulin-Different-Phenotype (%),[4],1%
same,Population Apoptotic (%),[5],13%
same,Population Fragmented Nuclei (%),[5],11%
same,Population Healthy Nuclei (%),[5],78%
same,Population Hoechst High Intensity Objects (%),[5],7%
same,Population Membrane Permeable-Phenotype (%),[5],4%
same,Population Mitochondria Different-Phenotype (%),[5],2%
same,Population Mitotic Cells (%),[5],86%
same,Population Normal (%),[5],92%
same,Population Pyknosed Nuclei (%),[5],9%
same,Population Tubulin-Different-Phenotype (%),[5],0%
same,Total Cell Count,[5],702
same,Population Apoptotic (%),[6],6%
same,Population Fragmented Nuclei (%),[6],32%
same,Population Healthy Nuclei (%),[6],65%
same,Population Hoechst High Intensity Objects (%),[6],4%
same,Population Membrane Permeable-Phenotype (%),[6],0%
same,Population Mitochondria Different-Phenotype (%),[6],1%
same,Population Mitotic Cells (%),[6],93%
same,Population Normal (%),[6],95%
same,Population Pyknosed Nuclei (%),[6],2%
same,Total Cell Count,[6],3024
same,Population Apoptotic (%),[7],42% and 17%
same,Population Fragmented Nuclei (%),[7],16% and 17%
same,Population Healthy Nuclei (%),[7],34% and 77%
same,Population Hoechst High Intensity Objects (%),[7],9% and 6%
same,Population Membrane Permeable-Phenotype (%),[7],1% and 6%
same,Population Mitotic Cells (%),[7],57% and 82%
same,Population Normal (%),[7],90% and 93%
same,Population Tubulin-Different-Phenotype (%),[7],1% and 2%
same,Population Healthy Nuclei (%),[8],68% and 53%
same,Population Hoechst High Intensity Objects (%),[8],2% and 5%
same,Population Mitochondria Different-Phenotype (%),[8],1%
same,Population Mitotic Cells (%),[8],98% and 95%
same,Population Normal (%),[8],97% and 94%
same,Population Apoptotic (%),[9],38%
same,Population Fragmented Nuclei (%),[9],19%
same,Population Healthy Nuclei (%),[9],48%
same,Population Hoechst High Intensity Objects (%),[9],11%
same,Population Membrane Permeable-Phenotype (%),[9],1%
same,Population Mitochondria Different-Phenotype (%),[9],4%
same,Population Mitotic Cells (%),[9],61%
same,Population Normal (%),[9],88%
same,Population Pyknosed Nuclei (%),[9],32%
same,Population Tubulin-Different-Phenotype (%),[9],1%
same,Total Cell Count,[9],380
same,Population Apoptotic (%),[10],4%
same,Population Fragmented Nuclei (%),[10],9%
same,Population Healthy Nuclei (%),[10],83%
same,Population Hoechst High Intensity Objects (%),[10],2%
same,Population Mitochondria Different-Phenotype (%),[10],0%
same,Population Mitotic Cells (%),[10],95%
same,Population Normal (%),[10],97%
same,Population Pyknosed Nuclei (%),[10],7%
same,Population Tubulin-Different-Phenotype (%),[10],0%
same,Total Cell Count,[10],566
CC1=C(C(=O)Nc2cc3cn[nH]c3cc2F)C(c2ccc(C(F)(F)F)cc2)CC(=O)N1 (configuration not stated),Population Apoptotic (%),[1],47%
same,Population Fragmented Nuclei (%),[1],13%
same,Population Healthy Nuclei (%),[1],43%
same,Population Hoechst High Intensity Objects (%),[1],7%
same,Population Membrane Permeable-Phenotype (%),[1],3%
same,Population Mitochondria Different-Phenotype (%),[1],63%
same,Population Mitotic Cells (%),[1],52%
same,Population Normal (%),[1],92%
same,Population Pyknosed Nuclei (%),[1],42%
same,Population Tubulin-Different-Phenotype (%),[1],29%
same,Total Cell Count,[1],402
same,Population Apoptotic (%),[2],6%
same,Population Fragmented Nuclei (%),[2],12%
same,Population Healthy Nuclei (%),[2],46%
same,Population Hoechst High Intensity Objects (%),[2],2%
same,Population Membrane Permeable-Phenotype (%),[2],12%
same,Population Mitochondria Different-Phenotype (%),[2],12%
same,Population Mitotic Cells (%),[2],93%
same,Population Normal (%),[2],97%
same,Population Pyknosed Nuclei (%),[2],40%
same,Population Tubulin-Different-Phenotype (%),[2],14%
same,Total Cell Count,[2],235
same,Population Apoptotic (%),[3],38%
same,Population Fragmented Nuclei (%),[3],12%
same,Population Healthy Nuclei (%),[3],41%
same,Population Hoechst High Intensity Objects (%),[3],10%
same,Population Membrane Permeable-Phenotype (%),[3],5%
same,Population Mitochondria Different-Phenotype (%),[3],64%
same,Population Mitotic Cells (%),[3],61%
same,Population Normal (%),[3],89%
same,Population Pyknosed Nuclei (%),[3],45%
same,Population Tubulin-Different-Phenotype (%),[3],36%
same,Total Cell Count,[3],236
same,Population Apoptotic (%),[4],16%
same,Population Fragmented Nuclei (%),[4],10%
same,Population Healthy Nuclei (%),[4],37%
same,Population Hoechst High Intensity Objects (%),[4],5%
same,Population Membrane Permeable-Phenotype (%),[4],11%
same,Population Mitochondria Different-Phenotype (%),[4],24%
same,Population Mitotic Cells (%),[4],83%
same,Population Normal (%),[4],95%
same,Population Pyknosed Nuclei (%),[4],52%
same,Population Tubulin-Different-Phenotype (%),[4],34%
same,Total Cell Count,[4],240
same,Population Apoptotic (%),[5],41%
same,Population Fragmented Nuclei (%),[5],11%
same,Population Healthy Nuclei (%),[5],41%
same,Population Hoechst High Intensity Objects (%),[5],12%
same,Population Membrane Permeable-Phenotype (%),[5],3%
same,Population Mitochondria Different-Phenotype (%),[5],46%
same,Population Mitotic Cells (%),[5],58%
same,Population Normal (%),[5],87%
same,Population Pyknosed Nuclei (%),[5],47%
same,Population Tubulin-Different-Phenotype (%),[5],29%
same,Total Cell Count,[5],443
same,Population Apoptotic (%),[6],12%
same,Population Healthy Nuclei (%),[6],63%
same,Population Hoechst High Intensity Objects (%),[6],1%
same,Population Membrane Permeable-Phenotype (%),[6],14%
same,Population Mitochondria Different-Phenotype (%),[6],8%
same,Population Mitotic Cells (%),[6],87%
same,Population Normal (%),[6],98%
same,Population Pyknosed Nuclei (%),[6],25%
same,Population Tubulin-Different-Phenotype (%),[6],17%
same,Total Cell Count,[6],274
same,Population Apoptotic (%),[7],42%
same,Population Fragmented Nuclei (%),[7],15%
same,Population Healthy Nuclei (%),[7],41%
same,Population Hoechst High Intensity Objects (%),[7],10%
same,Population Membrane Permeable-Phenotype (%),[7],6%
same,Population Mitochondria Different-Phenotype (%),[7],61%
same,Population Mitotic Cells (%),[7],57%
same,Population Normal (%),[7],89%
same,Population Pyknosed Nuclei (%),[7],42%
same,Population Tubulin-Different-Phenotype (%),[7],41%
same,Total Cell Count,[7],229
same,Population Apoptotic (%),[8],26%
same,Population Fragmented Nuclei (%),[8],11%
same,Population Healthy Nuclei (%),[8],61%
same,Population Hoechst High Intensity Objects (%),[8],2%
same,Population Membrane Permeable-Phenotype (%),[8],12%
same,Population Mitochondria Different-Phenotype (%),[8],26%
same,Population Mitotic Cells (%),[8],73%
same,Population Normal (%),[8],97%
same,Population Pyknosed Nuclei (%),[8],26%
same,Population Tubulin-Different-Phenotype (%),[8],47%
same,Total Cell Count,[8],258
same,Population Apoptotic (%),[11],29%
same,Population Fragmented Nuclei (%),[11],18%
same,Population Healthy Nuclei (%),[11],47%
same,Population Hoechst High Intensity Objects (%),[11],10%
same,Population Membrane Permeable-Phenotype (%),[11],6%
same,Population Mitochondria Different-Phenotype (%),[11],23%
same,Population Mitotic Cells (%),[11],70%
same,Population Normal (%),[11],89%
same,Population Pyknosed Nuclei (%),[11],34%
same,Population Tubulin-Different-Phenotype (%),[11],22%
same,Total Cell Count,[11],530
same,Population Apoptotic (%),[12],5%
same,Population Fragmented Nuclei (%),[12],10%
same,Population Healthy Nuclei (%),[12],77%
same,Population Hoechst High Intensity Objects (%),[12],2%
same,Population Membrane Permeable-Phenotype (%),[12],8%
same,Population Mitochondria Different-Phenotype (%),[12],3%
same,Population Mitotic Cells (%),[12],94%
same,Population Normal (%),[12],97%
same,Population Pyknosed Nuclei (%),[12],11%
same,Population Tubulin-Different-Phenotype (%),[12],15%
same,Total Cell Count,[12],488
same,Population Apoptotic (%),[9],49%
same,Population Fragmented Nuclei (%),[9],16%
same,Population Healthy Nuclei (%),[9],49%
same,Population Hoechst High Intensity Objects (%),[9],14%
same,Population Membrane Permeable-Phenotype (%),[9],7%
same,Population Mitochondria Different-Phenotype (%),[9],29%
same,Population Mitotic Cells (%),[9],50%
same,Population Normal (%),[9],85%
same,Population Pyknosed Nuclei (%),[9],33%
same,Population Tubulin-Different-Phenotype (%),[9],34%
same,Total Cell Count,[9],261
same,Population Apoptotic (%),[10],65%
same,Population Healthy Nuclei (%),[10],75%
same,Population Hoechst High Intensity Objects (%),[10],2%
same,Population Membrane Permeable-Phenotype (%),[10],6%
same,Population Mitochondria Different-Phenotype (%),[10],19%
same,Population Mitotic Cells (%),[10],34%
same,Population Normal (%),[10],97%
same,Population Pyknosed Nuclei (%),[10],8%
same,Population Tubulin-Different-Phenotype (%),[10],36%
same,Total Cell Count,[10],334
